Results as given in ChEMBL document CHEMBL5715938, “The protein kinase Cbeta-selective inhibitor, Enzastaurin (LY317615.HCl), suppresses signaling through the AKT pathway, induces apoptosis, and suppresses growth of human colon cancer and glioblastoma xenografts” (Cancer Res, 2005).
Calls of active or inactive are those of the source. No cut-off for these calls is given here.

Legend:
[1] = target: Mitogen-activated protein kinase 12 (Homo sapiens) (UniProt P53778); test: Inhibition of SAPK3 (unknown origin) at 1 micromol/L relative to control; settings: dose 1.0 µmol/L
Summary of the method: (§1)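 Commercial kinase profiler panel run to the provider's protocol, with the compound tested at 1 µmol/L. Activity is expressed as percent of kinase activity without compound.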

[2] = target: Serine/threonine-protein kinase N2 (Homo sapiens) (UniProt Q16513); test: Inhibition of PRK2 (unknown origin) at 1 micromol/L relative to control; settings: dose 1.0 µmol/L; summary of the method: as §1
A498 = test: Antiproliferative activity against human A498 cells assessed as reduction in cell growth upto 10 uM measured after 6 days by propidium iodide staining based analysis; type: functional; settings: time 6.0 day
Summary of the method: (§2)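 ATCC-sourced lines grown without antibiotics; 1,000 cells/well in 1% FBS medium, refed ±drug on days 1 and 4 over a 6-day course. On day 7, propidium iodide (10 μg/mL in D-PBS) read after 30 min for nonviable cells, plate frozen at -80°C 2 h, thawed and reread; proliferative index = postfreeze minus prefreeze signal.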

Hs-578T = test: Antiproliferative activity against human Hs-578T cells assessed as reduction in cell growth upto 10 uM measured after 6 days by propidium iodide staining based analysis; type: functional; settings: time 6.0 day; summary of the method: as §2
[3] = target: Mitogen-activated protein kinase 9 (Homo sapiens) (UniProt P45984); test: Inhibition of JNK2alpha2 (unknown origin) at 1 micromol/L relative to control; settings: dose 1.0 µmol/L
Summary of the method: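 Upstate Kinase Profiler panel at 1 μmol/L drug, run per provider; data expressed as percent of kinase activity without drug.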

MOLT-4 = test: Antiproliferative activity against human MOLT-4 cells assessed as reduction in cell growth upto 10 uM measured after 6 days by propidium iodide staining based analysis; type: functional; settings: time 6.0 day; summary of the method: as §2
U-87 MG = test: Induction of apoptosis in human U-87 MG cells assessed as increase in oligonucleosomal fragmentation at 1 to 4 micromol/L incubated for 48 hrs by ELISA method; type: functional, cell-based; settings: U-87MG ATCC, dose 1-4 µmol/L
Summary of the method: (§3)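 Oligonucleosomal fragmentation by Cell Death Detection ELISA-plus; 5,000 cells/well in 1% FBS medium, treated 48 h (range studied 0.1–10 μmol/L); absorbance normalized to control-treated cells to give nucleosomal enrichment factor.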

Malme-3M = test: Antiproliferative activity against human Malme-3M cells assessed as reduction in cell growth upto 10 uM measured after 6 days by propidium iodide staining based analysis; type: functional; settings: time 6.0 day; summary of the method: as §2
[4] = target: Proto-oncogene tyrosine-protein kinase Src (Homo sapiens) (UniProt P12931); test: Inhibition of c-SRC (unknown origin) at 1 micromol/L relative to control; settings: dose 1.0 µmol/L; summary of the method: as §1
[5] = target: Dual specificity mitogen-activated protein kinase kinase 6 (Homo sapiens) (UniProt P52564); test: Inhibition of MKK6 (unknown origin) at 1 micromol/L relative to control; settings: dose 1.0 µmol/L; summary of the method: as §1
[6] = target: Mitogen-activated protein kinase 14 (Homo sapiens) (UniProt Q16539); test: Inhibition of SAPK2alpha (unknown origin) at 1 micromol/L relative to control; settings: dose 1.0 µmol/L; summary of the method: as §1
[7] = target: Glycogen synthase kinase-3 beta (Homo sapiens) (UniProt P49841); settings: U-87 MG, dose 1.0 µmol/L, time <= 4.0 hrs
HCT-116 [8] = test: Inhibition of ribosomal protein S6 phosphorylation at serine 240/244 residue in human HCT-116 cells at 1 micromol/L upto 4 hrs by Western blotting analysis; type: cell-based; settings: dose 1.0 µmol/L
Summary of the method: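 HCT116 cells from ATCC were grown in FBS-containing medium without antibiotics. They were lysed in cell extraction buffer with protease inhibitor cocktails, and protein was measured by DC assay. Western blotting used phospho-S6 Ser240/244 and total S6 ribosomal protein antibodies.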

[9] = target: Protein kinase C theta type (Homo sapiens) (UniProt Q04759); test: Inhibition of PKCteta (unknown origin) at 1 micromol/L relative to control; settings: dose 1.0 µmol/L; summary of the method: as §1
HCT-116 [10] = test: Inhibition of ERK in human HCT-116 cells at 1 micromol/L measured upto 4 hrs by Western blotting analysis; type: cell-based; settings: dose 1.0 µmol/L
Summary of the method: (§4)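 Cultured tumor cells treated with 1 μmol/L drug; lysates in cell extraction buffer with protease inhibitors, western blotted with phospho-specific antibodies (pGSK3β Ser9, pAKT Thr308, phospho-ERK) alongside total GSK3β/AKT.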

[11] = target: Protein kinase C epsilon type (Homo sapiens, UniProt Q02156); test: Inhibition of recombinant human PKCepsilon using myelin basic protein as substrate incubated for 60 mins in presence of […] and ATP by microbeta scintillation counter analysis
Summary of the method: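 Recombinant human PKCε at 719 pmol/L. Myelin basic protein substrate at 0.25 mg/mL. 30 µmol/L ATP plus 32P-ATP. Started with enzyme, 60 min at room temperature, H3PO4 quench. Phosphocellulose filter capture, scintillation counting. 10-point series 1–2,000 nmol/L. IC50 from three-variable logistic fit.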

[12] = target: Glycogen synthase kinase-3 beta (Homo sapiens) (UniProt P49841); test: Inhibition of GSK3beta phosphorylation at serine 9 residue in human HCT-116 cells at 1 micromol/L by Western blotting analysis; type: cell-based; settings: dose 1.0 µmol/L, time <= 4.0 hrs, TDE = time-dependent effect; summary of the method: as §4
[13] = target: Platelet-derived growth factor receptor alpha (Homo sapiens) (UniProt P16234); test: Inhibition of PDGFRalpha (unknown origin) at 1 micromol/L relative to control; settings: dose 1.0 µmol/L; summary of the method: as §1
SK-OV-3 = test: Antiproliferative activity against human SK-OV-3 cells assessed as reduction in cell growth upto 10 uM measured after 6 days by propidium iodide staining based analysis; type: functional; settings: time 6.0 day; summary of the method: as §2
786-0 = test: Antiproliferative activity against human 786-0 cells assessed as reduction in cell growth upto 10 uM measured after 6 days by propidium iodide staining based analysis; type: functional; settings: time 6.0 day; summary of the method: as §2
[14] = target: Mitogen-activated protein kinase 11 (Homo sapiens) (UniProt Q15759); test: Inhibition of SAPK2b (unknown origin) at 1 micromol/L relative to control; settings: dose 1.0 µmol/L; summary of the method: as §1
K562 = test: Antiproliferative activity against human K562 cells assessed as reduction in cell growth upto 10 uM measured after 6 days by propidium iodide staining based analysis; type: functional; settings: time 6.0 day; summary of the method: as §2
DU-145 = test: Antiproliferative activity against human DU-145 cells assessed as reduction in cell growth upto 10 uM measured after 6 days by propidium iodide staining based analysis; type: functional; settings: time 6.0 day; summary of the method: as §2
OVCAR-5 = test: Antiproliferative activity against human OVCAR-5 cells assessed as reduction in cell growth upto 10 uM measured after 6 days by propidium iodide staining based analysis; type: functional; settings: time 6.0 day; summary of the method: as §2
HCT-116 [15] = test: Induction of apoptosis in human HCT-116 cells assessed as increase in oligonucleosomal fragmentation at 1 to 4 micromol/L incubated for 48 hrs by ELISA method; type: functional, cell-based; settings: dose 1-4 µmol/L; summary of the method: as §3
TK-10 = test: Antiproliferative activity against human TK-10 cells assessed as reduction in cell growth upto 10 uM measured after 6 days by propidium iodide staining based analysis; type: functional; settings: time 6.0 day; summary of the method: as §2
[16] = Plasma concentration in athymic nude mouse xenografted with human HCT-116 cells at 75 mg/kg, po administered twice daily measured after 2 hrs by LC-MS analysis; type: ADME, organism-based
Summary of the method: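 Female athymic nude mice, 6–8 weeks old, received 5 million HCT116 cells s.c. in the flank in 1:1 serum-free medium and matrigel (n = 9 per group). Dosing began at a group mean tumor volume of 100 mm³: 75 mg/kg twice daily by gavage, suspended in 10% acacia in water. Plasma was taken on days 1 and 21 at 0.5–12 h post-dose and measured by LC-MS/MS.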

Chain of Glycogen synthase kinase-3 beta (Homo sapiens) (P49841 whole entry, looked up): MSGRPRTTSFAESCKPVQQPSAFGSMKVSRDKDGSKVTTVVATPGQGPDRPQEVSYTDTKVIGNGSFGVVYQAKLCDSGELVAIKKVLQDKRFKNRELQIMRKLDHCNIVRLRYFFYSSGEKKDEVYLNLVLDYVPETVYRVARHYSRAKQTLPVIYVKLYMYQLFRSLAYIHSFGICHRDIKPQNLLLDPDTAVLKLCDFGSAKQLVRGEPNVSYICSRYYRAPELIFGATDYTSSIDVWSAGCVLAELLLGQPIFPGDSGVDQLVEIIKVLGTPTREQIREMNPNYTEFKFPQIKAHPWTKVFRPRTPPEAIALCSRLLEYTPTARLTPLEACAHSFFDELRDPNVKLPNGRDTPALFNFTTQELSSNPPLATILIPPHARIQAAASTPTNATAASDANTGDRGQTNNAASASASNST
Chain of Protein kinase C epsilon type (Q02156 whole entry): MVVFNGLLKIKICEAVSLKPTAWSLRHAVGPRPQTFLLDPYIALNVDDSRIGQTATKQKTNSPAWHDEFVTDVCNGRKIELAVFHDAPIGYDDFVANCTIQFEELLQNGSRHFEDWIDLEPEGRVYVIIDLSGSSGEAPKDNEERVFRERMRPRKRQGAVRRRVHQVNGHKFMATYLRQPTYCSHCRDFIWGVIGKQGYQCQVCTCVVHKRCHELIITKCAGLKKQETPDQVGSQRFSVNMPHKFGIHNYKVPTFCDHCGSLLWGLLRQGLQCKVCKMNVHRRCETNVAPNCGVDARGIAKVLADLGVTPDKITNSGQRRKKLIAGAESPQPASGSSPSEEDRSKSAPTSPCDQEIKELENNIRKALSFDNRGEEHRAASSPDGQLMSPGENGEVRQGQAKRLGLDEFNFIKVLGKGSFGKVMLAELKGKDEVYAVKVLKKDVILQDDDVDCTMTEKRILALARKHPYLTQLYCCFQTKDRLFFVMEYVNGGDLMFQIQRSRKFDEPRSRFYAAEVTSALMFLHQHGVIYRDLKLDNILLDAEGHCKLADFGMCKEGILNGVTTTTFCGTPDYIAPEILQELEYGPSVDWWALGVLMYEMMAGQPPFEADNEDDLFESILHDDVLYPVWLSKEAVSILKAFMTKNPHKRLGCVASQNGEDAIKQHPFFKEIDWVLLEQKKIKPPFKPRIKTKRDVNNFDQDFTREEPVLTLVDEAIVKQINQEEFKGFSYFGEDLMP
Chain of Serine/threonine-protein kinase N2 (Homo sapiens) (Q16513 whole entry, looked up): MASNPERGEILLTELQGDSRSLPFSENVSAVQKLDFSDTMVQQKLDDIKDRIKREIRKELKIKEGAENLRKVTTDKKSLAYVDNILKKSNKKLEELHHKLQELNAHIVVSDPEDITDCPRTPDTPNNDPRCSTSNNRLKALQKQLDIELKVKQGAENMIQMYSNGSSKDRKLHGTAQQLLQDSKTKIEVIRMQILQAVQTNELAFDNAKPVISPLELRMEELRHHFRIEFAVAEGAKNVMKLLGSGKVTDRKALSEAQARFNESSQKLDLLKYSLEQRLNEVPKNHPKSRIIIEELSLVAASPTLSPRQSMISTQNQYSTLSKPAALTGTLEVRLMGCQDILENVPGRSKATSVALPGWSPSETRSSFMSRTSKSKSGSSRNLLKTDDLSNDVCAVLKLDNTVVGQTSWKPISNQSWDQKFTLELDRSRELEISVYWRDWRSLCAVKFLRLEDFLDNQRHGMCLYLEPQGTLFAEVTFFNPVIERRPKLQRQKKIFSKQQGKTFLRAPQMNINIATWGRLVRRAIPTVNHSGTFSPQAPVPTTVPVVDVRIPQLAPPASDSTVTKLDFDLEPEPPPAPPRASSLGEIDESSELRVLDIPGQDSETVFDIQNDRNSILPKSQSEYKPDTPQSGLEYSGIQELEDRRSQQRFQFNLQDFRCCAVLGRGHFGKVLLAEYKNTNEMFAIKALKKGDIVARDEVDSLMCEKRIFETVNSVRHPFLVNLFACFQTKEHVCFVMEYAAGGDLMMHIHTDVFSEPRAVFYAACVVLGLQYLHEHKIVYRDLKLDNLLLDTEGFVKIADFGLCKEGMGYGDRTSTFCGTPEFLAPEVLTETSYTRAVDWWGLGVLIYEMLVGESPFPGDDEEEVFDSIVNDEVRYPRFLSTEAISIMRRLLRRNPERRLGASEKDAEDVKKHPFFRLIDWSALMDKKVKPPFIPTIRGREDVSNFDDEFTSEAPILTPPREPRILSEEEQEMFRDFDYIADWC
Chain of Dual specificity mitogen-activated protein kinase kinase 6 (Homo sapiens) (P52564 whole entry): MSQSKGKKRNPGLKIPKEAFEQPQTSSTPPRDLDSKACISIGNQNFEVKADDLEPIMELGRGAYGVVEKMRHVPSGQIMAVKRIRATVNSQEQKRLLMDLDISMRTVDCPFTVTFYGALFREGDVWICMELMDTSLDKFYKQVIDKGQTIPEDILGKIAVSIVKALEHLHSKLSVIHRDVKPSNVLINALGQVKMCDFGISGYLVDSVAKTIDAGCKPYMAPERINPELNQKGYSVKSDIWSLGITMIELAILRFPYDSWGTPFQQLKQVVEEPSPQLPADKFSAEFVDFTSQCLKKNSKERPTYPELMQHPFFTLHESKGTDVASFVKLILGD
Chain of Mitogen-activated protein kinase 9 (Homo sapiens) (P45984 whole entry, looked up): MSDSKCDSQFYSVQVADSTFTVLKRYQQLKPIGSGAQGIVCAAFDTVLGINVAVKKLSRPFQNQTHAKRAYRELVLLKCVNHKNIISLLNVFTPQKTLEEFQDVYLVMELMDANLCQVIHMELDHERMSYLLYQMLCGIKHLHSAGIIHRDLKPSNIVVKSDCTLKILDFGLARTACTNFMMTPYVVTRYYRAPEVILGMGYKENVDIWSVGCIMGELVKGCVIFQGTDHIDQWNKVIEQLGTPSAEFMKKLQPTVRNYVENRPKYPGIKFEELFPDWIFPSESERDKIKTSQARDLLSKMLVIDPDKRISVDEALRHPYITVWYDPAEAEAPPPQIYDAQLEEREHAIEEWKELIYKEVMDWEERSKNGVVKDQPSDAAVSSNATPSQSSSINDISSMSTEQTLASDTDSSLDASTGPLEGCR
Chain of Mitogen-activated protein kinase 14 (Homo sapiens) (Q16539 whole entry): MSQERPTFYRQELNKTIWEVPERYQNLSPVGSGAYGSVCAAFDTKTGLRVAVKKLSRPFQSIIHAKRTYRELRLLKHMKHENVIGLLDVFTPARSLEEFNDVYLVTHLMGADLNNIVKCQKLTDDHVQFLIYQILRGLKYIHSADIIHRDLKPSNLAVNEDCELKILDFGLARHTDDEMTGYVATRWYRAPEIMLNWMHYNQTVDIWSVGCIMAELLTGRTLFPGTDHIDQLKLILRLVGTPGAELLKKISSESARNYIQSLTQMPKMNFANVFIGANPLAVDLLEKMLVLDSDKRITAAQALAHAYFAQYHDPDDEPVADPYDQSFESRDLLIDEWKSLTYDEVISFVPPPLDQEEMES
Chain of Mitogen-activated protein kinase 11 (Homo sapiens) (Q15759 whole entry): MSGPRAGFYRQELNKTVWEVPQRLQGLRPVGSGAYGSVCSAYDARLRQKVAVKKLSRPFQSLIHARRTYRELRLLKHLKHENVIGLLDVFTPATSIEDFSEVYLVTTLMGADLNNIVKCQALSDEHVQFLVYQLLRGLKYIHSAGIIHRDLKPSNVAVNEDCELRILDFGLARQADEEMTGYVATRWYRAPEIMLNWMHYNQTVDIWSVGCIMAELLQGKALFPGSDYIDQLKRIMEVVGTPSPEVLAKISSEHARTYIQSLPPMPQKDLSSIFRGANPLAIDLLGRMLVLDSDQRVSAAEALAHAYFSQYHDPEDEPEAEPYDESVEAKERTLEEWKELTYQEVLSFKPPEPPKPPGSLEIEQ
Chain of Platelet-derived growth factor receptor alpha (Homo sapiens) (P16234 whole entry): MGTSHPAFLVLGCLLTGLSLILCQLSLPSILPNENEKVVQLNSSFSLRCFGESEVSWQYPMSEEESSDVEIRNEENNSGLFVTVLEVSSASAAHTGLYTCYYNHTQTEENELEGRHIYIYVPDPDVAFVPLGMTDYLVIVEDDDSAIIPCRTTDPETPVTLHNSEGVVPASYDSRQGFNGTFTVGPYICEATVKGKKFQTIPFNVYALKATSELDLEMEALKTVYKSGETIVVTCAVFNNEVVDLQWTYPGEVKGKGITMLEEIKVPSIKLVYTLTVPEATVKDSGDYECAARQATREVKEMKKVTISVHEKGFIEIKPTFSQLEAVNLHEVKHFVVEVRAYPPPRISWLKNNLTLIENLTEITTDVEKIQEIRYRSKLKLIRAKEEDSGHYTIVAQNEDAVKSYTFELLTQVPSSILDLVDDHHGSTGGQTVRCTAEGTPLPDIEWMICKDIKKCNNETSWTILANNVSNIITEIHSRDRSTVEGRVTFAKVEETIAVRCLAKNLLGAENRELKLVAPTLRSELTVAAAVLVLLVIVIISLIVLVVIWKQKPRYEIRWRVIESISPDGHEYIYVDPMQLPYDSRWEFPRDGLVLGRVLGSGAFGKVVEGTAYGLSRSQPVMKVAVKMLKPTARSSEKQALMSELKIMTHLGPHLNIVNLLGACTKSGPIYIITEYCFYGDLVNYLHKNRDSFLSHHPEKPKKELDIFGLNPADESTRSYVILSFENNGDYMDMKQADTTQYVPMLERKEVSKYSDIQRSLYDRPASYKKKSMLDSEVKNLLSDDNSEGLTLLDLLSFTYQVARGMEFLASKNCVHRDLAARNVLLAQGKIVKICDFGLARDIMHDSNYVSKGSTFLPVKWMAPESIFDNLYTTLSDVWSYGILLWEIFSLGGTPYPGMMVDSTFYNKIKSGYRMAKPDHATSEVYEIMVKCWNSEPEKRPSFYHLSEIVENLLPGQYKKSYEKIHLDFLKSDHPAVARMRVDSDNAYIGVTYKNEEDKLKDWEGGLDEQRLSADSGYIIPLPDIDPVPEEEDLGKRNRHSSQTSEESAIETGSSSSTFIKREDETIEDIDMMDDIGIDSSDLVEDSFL

Cl.Cn1cc(C2=C(c3cn(C4CCN(Cc5ccccn5)CC4)c4ccccc34)C(=O)NC2=O)c2ccccc21 [ENZASTAURIN HYDROCHLORIDE]
% control activity [1]: 88% | % control activity [2]: 88% | Activity (A498): inactive | Activity (Hs-578T): inactive | % control activity [3]: 103% | Activity (MOLT-4): Active | Activity (U-87 MG): Active | Activity (Malme-3M): inactive | % control activity [4]: 101% | % control activity [5]: 99% | % control activity [6]: 101% | inhibition [7]: Active | inhibition (HCT-116 [8]): Active | % control activity [9]: 2% | inhibition (HCT-116 [10]): inactive | IC50 [11]: 110 nM | inhibition [12]: Tde | % control activity [13]: 86% | Activity (SK-OV-3): inactive | Activity (786-0): inactive | % control activity [14]: 96% | Activity (K562): Active | Activity (DU-145): inactive | Activity (OVCAR-5): inactive | Activity (HCT-116 [15]): Active | Activity (TK-10): inactive | concentration at 2 h [16]: 2000 nM
